Experimental findings from ChEMBL document CHEMBL3259808, “Optimization of antitrypanosomatid agents: identification of nonmutagenic drug candidates with in vivo activity” (J Med Chem, 2014) are described below.

Data set [1] relates to Trypanosoma cruzi. The data set is described as follows: Antitrypanosomal activity against Trypanosoma cruzi Tulahuen 2 epimastigotes assessed as growth inhibition after 5 days. Format: functional, organism-based. The settings on record: Trypanosoma cruzi, Tulahuen 2, 120 h. In short, it runs like this:
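Epimastigotes were grown axenically at 28 °C in BHI-tryptose with 5% FBS and seeded from a 5–7 day culture at 1 × 10⁶ cells/mL. Drug from a DMSO stock was added (final DMSO ≤0.4%; the control contained 0.4% DMSO). Duplicates were run. A600 was read at day 5, and % inhibition was calculated relative to day-0 and control readings. IC50 = concentration that halves the absorbance ratio.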

A short description of data set [2]: Cytotoxicity against African green monkey Vero cells assessed as growth inhibition at 25 uM after 48 hrs by MTT assay relative to control. Format: cell-based. The conditions noted are these: chlorocebus sabaeus, read-out: GI. The method in brief:
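VERO cells were exposed to serial dilutions in fresh medium of compounds dissolved in DMSO, for 48 h at 37 °C in 5% CO₂. A DMSO (<0.1%) negative control was included. Growth inhibition was read by MTT at 570 nm; nifurtimox was the positive control.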

Data set [3] concerns Salmonella typhimurium. In words: Mutagenic activity in Salmonella typhimurium TA98 at 5 to 400 ug/plate by Ames test in presence of mouse liver S9 fraction. In kind it is toxicity, organism-based. The settings on record: salmonella enterica subsp. enterica serovar typhimurium. In short, it runs like this: (§1)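 Ames plate-incorporation assay with S. typhimurium TA98 in Vogel-Bonner E minimal glucose agar. Toxicity toward the bacteria was checked first. DMSO solutions were run in triplicate at five consecutive third-dilutions, starting at the highest non-toxic dose. Positive controls were 4-nitro-o-phenylenediamine (20.0 μg/plate) and 2-aminofluorene (10.0 μg/plate); DMSO was the negative control. Revertants were counted manually. A compound was called mutagenic when revertants were at least twice the negative control at two or more consecutive doses.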
Background: The Ames test uses bacterial strains that need an amino acid and regain growth without it when mutated back.

A short description of data set [4]: Stability of the compound in aqueous solution assessed as compound remaining at 1 mM at pH 6 after 1 hr by TLC analysis. In kind it is physicochemical. The settings on record: aqueous solution, pH 6; read-out: Stability. The method in brief: (§2)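 DMSO stocks diluted to final 1 mM in KCl·HCl pH 1.0, citrate pH 6.0, Tris·HCl pH 7.4 or borax·HCl pH 9.0 buffer. Incubated 1 h at 37 °C, then ethyl acetate extracts checked by TLC for decomposition products.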

A short description of data set [5]: Stability of the compound in aqueous solution assessed as compound remaining at 1 mM at pH 9 after 1 hr by TLC analysis. Format: physicochemical. The settings on record: aqueous solution, pH 9; read-out: Stability. The method in brief: as §2
Data set [6] is described as follows: Stability of the compound in aqueous solution assessed as compound remaining at 1 mM at pH 7.4 after 1 hr by TLC analysis. Format: physicochemical. The conditions noted are these: aqueous solution, pH 7.4; read-out: Stability. The method in brief: as §2
The test system of data set [7] is Salmonella typhimurium. In words: Mutagenic activity in Salmonella typhimurium TA98 at 5 to 400 ug/plate by Ames test. In kind it is toxicity, organism-based. The settings on record: salmonella enterica subsp. enterica serovar typhimurium. The method in brief: as §1
Data set [8] can be described thus: Selectivity index, ratio of IC50 for human RBC to IC50 for Trypanosoma cruzi Tulahuen 2 epimastigotes. The method in brief: (§3)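 Hemolysis: washed human erythrocytes (2% w/v in PBS) incubated 24 h at 37 °C with compound at final 50, 100 and 200 μM. Ten replicates per concentration. Hemoglobin release read at 405 nm against water lysis as 100%; amphotericin B 1.5 μM was the positive control. SI = IC50 red cells / parasite IC50 (Sylvio X-10 amastigotes or Tulahuen 2 epimastigotes).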

In data set [9] the test system is Salmonella typhimurium. The data set is described as follows: Mutagenic activity in Salmonella typhimurium TA98 at 0.005 to 0.4 ug/plate by Ames test in presence of mouse liver S9 fraction. In kind it is toxicity, organism-based. The conditions noted are these: salmonella enterica subsp. enterica serovar typhimurium. The method in brief:
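Plate-incorporation Ames test on minimal glucose agar with 500 μL Aroclor-treated mouse liver S9 added. DMSO solutions were tested at five consecutive 3-fold dilutions from the highest non-toxic dose, in triplicate, with a DMSO negative control. Revertants were counted manually; a compound was scored mutagenic when revertants were at least twice the negative control for two or more consecutive doses.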

For data set [10], the system named is Salmonella typhimurium. In words: Mutagenic activity in Salmonella typhimurium TA98 at 0.005 to 0.4 ug/plate by Ames test. In kind it is toxicity, organism-based. The settings on record: salmonella enterica subsp. enterica serovar typhimurium. In short, it runs like this:
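Direct plate incubation on minimal glucose agar (Vogel-Bonner E). Compound toxicity to the bacteria was checked first. DMSO solutions were tested at five consecutive 3-fold dilutions, starting from the highest non-toxic dose, in triplicate, without metabolic activation. DMSO served as negative control. Revertants were counted manually; mutagenic = revertants at least double the negative control at two or more consecutive doses.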

Data set [11] relates to Salmonella typhimurium. The data set is described as follows: Mutagenic activity in Salmonella typhimurium TA98 at 3 to 250 ug/plate by Ames test in presence of mouse liver S9 fraction. The conditions noted are these: salmonella enterica subsp. enterica serovar typhimurium. Format: toxicity, organism-based. In short, it runs like this:
as §1

Data set [12] deals with Salmonella typhimurium. In words: Mutagenic activity in Salmonella typhimurium TA98 at 0.04 to 4 ug/plate by Ames test. In kind it is toxicity, organism-based. The conditions noted are these: salmonella enterica subsp. enterica serovar typhimurium. The method in brief: as §1
Data set [13] relates to Salmonella typhimurium. In words: Mutagenic activity in Salmonella typhimurium TA98 at 0.04 to 4 ug/plate by Ames test in presence of mouse liver S9 fraction. In kind it is toxicity, organism-based. The settings on record: salmonella enterica subsp. enterica serovar typhimurium. The method in brief: as §1
For data set [14], the system named is Salmonella typhimurium. In words: Mutagenic activity in Salmonella typhimurium TA98 at 3.1 to 250 ug/plate by Ames test in presence of mouse liver S9 fraction. In kind it is toxicity, organism-based. The settings on record: salmonella enterica subsp. enterica serovar typhimurium. The method in brief: as §1
Data set [15] deals with Trypanosoma cruzi. The data set is described as follows: Antitrypanosomal activity against Trypanosoma cruzi Sylvio X-10 amastigotes infected in African green monkey Vero cells assessed as eradication of amastigotes after 5 days by Giemsa staining-based assay. Format: functional, organism-based. The conditions noted are these: Sylvio X-10, Vero, 120 h. In short, it runs like this:
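VERO cells in RPMI 1640 with 10% hiFCS were allowed to adhere for 24 h at 37 °C in 5% CO₂, then infected with tissue-derived trypomastigotes at 10:1. Free parasites were washed off after 24 h, and cultures were treated at five compound doses (text gives 72 h / 5 days). Cultures were methanol-fixed and Giemsa-stained, and infected cells were counted among 300. Quadruplicates were run in three independent experiments. IC50/IC90 were obtained by sigmoidal regression.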

For data set [16], the system named is Trypanosoma cruzi. In words: Antitrypanosomal activity against Trypanosoma cruzi Sylvio X-10 amastigotes infected in African green monkey Vero cells assessed as eradication of amastigotes after 72 hrs by Giemsa staining-based assay. The settings on record: Sylvio X-10, Vero.
Data set [17] has as its system Salmonella typhimurium. The data set is described as follows: Mutagenic activity in Salmonella typhimurium TA98 at 3.1 to 250 ug/plate by Ames test. The conditions noted are these: salmonella enterica subsp. enterica serovar typhimurium. In kind it is toxicity, organism-based. The method in brief:
as §1

Data set [18] has as its system Trypanosoma cruzi. The data set is described as follows: Antitrypanosomal activity against Trypanosoma cruzi Sylvio X-10 amastigotes infected in African green monkey Vero cells assessed as eradication of amastigotes after 72 hrs by Giemsa staining-based assay. The conditions noted are these: vero.
A short description of data set [19]: Selectivity index, ratio of IC50 for African green monkey Vero cells to IC50 for Trypanosoma cruzi Sylvio X-10 amastigotes. Format: toxicity, cell-based. The conditions noted are these: read-out: Ratio IC50. In short, it runs like this:
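VERO cytotoxicity: cells exposed 48 h at 37 °C, 5% CO2 to serial dilutions from a maximum of 2000 μM (DMSO stocks; DMSO <0.1% control); growth inhibition read by MTT at 570 nm. Amastigote IC50: Sylvio X-10-infected VERO cells, five doses, infected cells counted among 300 (Giemsa), quadruplicate, three experiments, sigmoidal fit. SI = IC50 VERO / IC50 amastigote.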

Data set [20] in a line: Selectivity index, ratio of IC50 for mouse J774.1 cells to IC50 for Trypanosoma cruzi Sylvio X-10 amastigotes. Format: toxicity. The conditions noted are these: read-out: Ratio IC50. The method in brief: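 J774.1 macrophages grown in DMEM with 10% heat-inactivated FCS and allowed to attach 48 h, then exposed 48 h at 37 °C to 12.5–400.0 μM. Triplicates. MTT 0.1 mg/mL for 3 h, read at 560 nm; IC50 by linear regression against the solvent control. SI = IC50 J774.1 / parasite IC50 (Sylvio X-10 amastigotes or Tulahuen 2 epimastigotes, the latter measured by A600 growth inhibition at day 5).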

Data set [21] is described as follows: Selectivity index, ratio of IC50 for human RBC to IC50 for Trypanosoma cruzi Sylvio X-10 amastigotes. In short, it runs like this:
as §3

Several values for one entry are separate records, joined by “and”; a condition that tells them apart may be missing. Equal values may be shown once.

What is called IC50 is the concentration that gives 50% inhibition. On to `O=[N+]([O-])c1ccc(/C=N/N=c2\[nH]c(-c3ccc(Cl)cc3)cs2)s1`, for which the IC50 in the data set on Trypanosoma cruzi [1] came out at 4.9 µM. For the same compound, the inhibition at 48 h, 25 µM in data set [2] was more than 50%.
In the case of `C=CCn1c(-c2ccc(OC)cc2)cs\c1=N/N=C/C=C/c1ccco1`, the Activity result with Salmonella typhimurium [3] and in the data set with Salmonella typhimurium [7] was “Non-toxic” in each case. The remaining at 1 h, 1000 µM in [4], in data set [5] and in data set [6] was more than 95% in each case. Also, in the data set on Trypanosoma cruzi [1], the IC50 was found to be 4.9 µM.
With `CC(=O)N(C1=NN(C(C)=O)C(c2ccc([N+](=O)[O-])s2)S1)c1ccccc1` (stereo not given), the Ratio IC50 in data set [8] turned out to be 3. Besides, in the data set on Trypanosoma cruzi [1], the 50% inhibitory concentration (IC50) came to 2.9 µM. Moreover, the results for the Activity entry in the data set on Salmonella typhimurium [9] and with Salmonella typhimurium [10] were “Non-toxic” and “Toxic”, respectively. For the same compound, the inhibition at 48 h, 25 µM in data set [2] is more than 50%.
As for `C=CCN1C(=O)CS\C1=N/N=C/C=C/c1cccs1`, the half-maximal inhibitory concentration (IC50) with Trypanosoma cruzi [1] was found to be 20 µM. Also, the Activity entry in the data set with Salmonella typhimurium [11] and in the data set with Salmonella typhimurium [7] was “Toxic” throughout.
Consider `Br.C=CCn1c(-c2ccc(Br)cc2)cs\c1=N/N=C/C=C/c1ccco1`, for which the Activity entry in the data set on Salmonella typhimurium [3] and with Salmonella typhimurium [7] was “Non-toxic” each time. In addition, the remaining at 1 h, 1000 µM in data set [4], in data set [5] and in data set [6] was more than 95% each time. Also, the IC50 in the data set with Trypanosoma cruzi [1] was 2.9 µM.
For `C=CCn1c(-c2ccc(N)cc2)cs\c1=N/N=C/C=C/c1ccco1`, the Activity entry in the data set on Salmonella typhimurium [12] and with Salmonella typhimurium [13] was “Non-toxic” each time. Besides, the half-maximal inhibitory concentration (IC50) in the data set with Trypanosoma cruzi [1] is 9 µM.
As a reminder, the IC90 is the point of the concentration-response curve where the effect stands at 90%. As for `Br.C=CCn1c(-c2ccc(Cl)cc2)cs\c1=N/N=C/C=C/C=C/c1cccs1`, the Activity result in the data set with Salmonella typhimurium [14] and in the data set with Salmonella typhimurium [17] was “Non-toxic” in each case. Further, the IC50 with Trypanosoma cruzi [1] was 11 µM; with Trypanosoma cruzi [15], more than 25 µM. Further, the concentration for an effect of 90% (IC90) in the data set with Trypanosoma cruzi [16] was more than 25 µM.
In the case of `CC1CS(=O)(=O)CCN1/N=C/c1ccc([N+](=O)[O-])o1` (stereo not given) [NIFURTIMOX], the IC50 is 0.45 µM and 2.4 µM in the data set with Trypanosoma cruzi [18]; 8 µM in the data set on Trypanosoma cruzi [1]. Further, the selectivity ratio in data set [19] and in data set [20] was 200 in each case. In data set [21], the Ratio IC50 worked out at 150.
